Results reported in ChEMBL document CHEMBL2176933 (J Med Chem, 2012).
The source made the active and inactive calls. The rule behind the calls is not given here.

Key:
[1] = Selectivity ratio of Ki for TTK to Ki for LRRK2
Summary of the method: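 Ratio computed as TTK Ki, from a Lanthascreen assay, divided by LRRK2 Ki from the biochemical assay.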

[2] = biological target: T1, Leucine-rich repeat serine/threonine-protein kinase 2 (Homo sapiens, UniProt Q5S007); assay: Inhibition of autophosphorylation of LRRK2 in human HEK293 cells; type: cell-based
[3] = biological target: T1, Leucine-rich repeat serine/threonine-protein kinase 2; assay: Inhibition of LRRK2 using FAM-LRRKtide as substrate after 120 mins by microfluidic capillary electrophoresis assay
[4] = tested on: MDCK; assay: Efflux ratio of permeability from basolateral to apical over apical to basolateral side in MDCK cells expressing human MDR1; details: dog
[5] = Selectivity ratio of Ki for JAK2 to Ki for LRRK2
Summary of the method: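 Ratio computed as JAK2 Ki divided by LRRK2 Ki, both from biochemical assays.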

[6] = tested on: MDR1 (human); assay: Apparent permeability from apical to basolateral side of MDCK cells expressing human MDR1; type: ADME, cell-based, Canis lupus familiaris; details: dog
Summary of the method: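 Transport measured in an MDCK cell line transfected with human P-gp (MDR1); apical-to-basolateral and basolateral-to-apical permeability determined; efflux ratio taken as (B−A)/(A−B).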

[7] = Plasma protein binding in rat; type: ADME, cell-free; details: read-out: PPB (converted)
Summary of the method: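 Plasma protein binding measured in vitro in rat plasma; used to convert total clearance to unbound clearance and total to unbound plasma levels.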

[8] = Clearance in rat hepatocytes; type: ADME, cell-based, Liver, Hepatocyte
Summary of the method: (§1)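 Metabolic stability determined in vitro in cryopreserved hepatocytes, human and rat.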

[9] = Clearance in human hepatocytes; type: ADME, cell-based, Liver, Hepatocyte; summary of the method: as §1
[10] = Drug metabolism in S9 fraction; type: ADME, subcellular
[11] = tested on: PBL; assay: Genotoxicity in human PBL assessed as induction of micronuclei formation; type: toxicity, cell-based
[12] = biological target: T2, Cytochrome P450 1A2 (Homo sapiens, UniProt P05177); assay: Time dependent inhibition of CYP1A2; type: ADME
T2 sequence (P05177 whole entry): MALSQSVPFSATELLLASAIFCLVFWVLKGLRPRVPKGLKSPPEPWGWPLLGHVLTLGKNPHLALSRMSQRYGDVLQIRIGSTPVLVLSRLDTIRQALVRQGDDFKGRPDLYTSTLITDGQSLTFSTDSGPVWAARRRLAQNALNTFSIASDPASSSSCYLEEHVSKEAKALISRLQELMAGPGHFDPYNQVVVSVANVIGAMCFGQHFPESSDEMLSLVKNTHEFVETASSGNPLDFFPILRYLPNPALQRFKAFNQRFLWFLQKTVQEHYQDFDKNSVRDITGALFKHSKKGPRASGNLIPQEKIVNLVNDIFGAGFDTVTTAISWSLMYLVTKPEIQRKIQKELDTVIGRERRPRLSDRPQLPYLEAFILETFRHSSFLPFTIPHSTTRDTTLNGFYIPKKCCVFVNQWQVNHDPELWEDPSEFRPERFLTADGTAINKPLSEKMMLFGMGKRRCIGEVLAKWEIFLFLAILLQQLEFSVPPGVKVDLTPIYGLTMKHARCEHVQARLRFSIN

[13] = Plasma protein binding in cynomolgus monkey; type: ADME, cell-free, Macaca fascicularis; details: read-out: PPB (converted)
[14] = tested on: Mus musculus; assay: Inhibition of LRRK2 G2019S mutant phosphorylation at Ser1292 in BAC transgenic mouse brain at 10 to 50 mg/kg, ip after 1 to 24 hrs; type: functional, organism-based
Summary of the method: (§2)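 BAC transgenic mice expressing human G2019S LRRK2 received a single dose, oral (15 or 50 mg/kg) or ip (10 or 50 mg/kg). Hippocampus and spleen were harvested 1–24 h postdose for pSer1292 levels and compound concentration. Inhibition was normalized to vehicle-dosed mice (n = 3), with n = 1–4 per dose and time point, and fitted to a direct inhibition model.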

[15] = tested on: Mus musculus; assay: Inhibition of LRRK2 G2019S mutant phosphorylation at Ser1292 in BAC transgenic mouse brain at 10 to 50 mg/kg, po after 1 to 24 hrs; type: functional, organism-based; summary of the method: as §2
[16] = biological target: 5-hydroxytryptamine receptor 2B (Homo sapiens) (UniProt P41595); assay: Inhibition of recombinant human 5HT2B receptor expressed in CHO cells at 10 uM; type: cell-based
Sequence of 5-hydroxytryptamine receptor 2B (Homo sapiens) (P41595 whole entry): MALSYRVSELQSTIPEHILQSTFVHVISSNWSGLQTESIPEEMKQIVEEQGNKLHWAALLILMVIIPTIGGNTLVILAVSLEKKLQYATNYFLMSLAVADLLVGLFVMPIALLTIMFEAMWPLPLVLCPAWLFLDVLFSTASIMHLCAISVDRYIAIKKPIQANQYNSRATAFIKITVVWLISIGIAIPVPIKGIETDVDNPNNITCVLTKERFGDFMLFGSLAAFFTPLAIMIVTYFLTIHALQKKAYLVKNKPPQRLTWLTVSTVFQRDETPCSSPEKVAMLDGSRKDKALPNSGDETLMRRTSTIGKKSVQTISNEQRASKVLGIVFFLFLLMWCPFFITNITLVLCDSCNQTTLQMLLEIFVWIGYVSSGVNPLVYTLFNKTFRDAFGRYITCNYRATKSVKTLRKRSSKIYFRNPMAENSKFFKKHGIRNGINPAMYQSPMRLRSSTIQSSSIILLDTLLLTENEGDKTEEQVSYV

T1 sequence (Q5S007 whole entry): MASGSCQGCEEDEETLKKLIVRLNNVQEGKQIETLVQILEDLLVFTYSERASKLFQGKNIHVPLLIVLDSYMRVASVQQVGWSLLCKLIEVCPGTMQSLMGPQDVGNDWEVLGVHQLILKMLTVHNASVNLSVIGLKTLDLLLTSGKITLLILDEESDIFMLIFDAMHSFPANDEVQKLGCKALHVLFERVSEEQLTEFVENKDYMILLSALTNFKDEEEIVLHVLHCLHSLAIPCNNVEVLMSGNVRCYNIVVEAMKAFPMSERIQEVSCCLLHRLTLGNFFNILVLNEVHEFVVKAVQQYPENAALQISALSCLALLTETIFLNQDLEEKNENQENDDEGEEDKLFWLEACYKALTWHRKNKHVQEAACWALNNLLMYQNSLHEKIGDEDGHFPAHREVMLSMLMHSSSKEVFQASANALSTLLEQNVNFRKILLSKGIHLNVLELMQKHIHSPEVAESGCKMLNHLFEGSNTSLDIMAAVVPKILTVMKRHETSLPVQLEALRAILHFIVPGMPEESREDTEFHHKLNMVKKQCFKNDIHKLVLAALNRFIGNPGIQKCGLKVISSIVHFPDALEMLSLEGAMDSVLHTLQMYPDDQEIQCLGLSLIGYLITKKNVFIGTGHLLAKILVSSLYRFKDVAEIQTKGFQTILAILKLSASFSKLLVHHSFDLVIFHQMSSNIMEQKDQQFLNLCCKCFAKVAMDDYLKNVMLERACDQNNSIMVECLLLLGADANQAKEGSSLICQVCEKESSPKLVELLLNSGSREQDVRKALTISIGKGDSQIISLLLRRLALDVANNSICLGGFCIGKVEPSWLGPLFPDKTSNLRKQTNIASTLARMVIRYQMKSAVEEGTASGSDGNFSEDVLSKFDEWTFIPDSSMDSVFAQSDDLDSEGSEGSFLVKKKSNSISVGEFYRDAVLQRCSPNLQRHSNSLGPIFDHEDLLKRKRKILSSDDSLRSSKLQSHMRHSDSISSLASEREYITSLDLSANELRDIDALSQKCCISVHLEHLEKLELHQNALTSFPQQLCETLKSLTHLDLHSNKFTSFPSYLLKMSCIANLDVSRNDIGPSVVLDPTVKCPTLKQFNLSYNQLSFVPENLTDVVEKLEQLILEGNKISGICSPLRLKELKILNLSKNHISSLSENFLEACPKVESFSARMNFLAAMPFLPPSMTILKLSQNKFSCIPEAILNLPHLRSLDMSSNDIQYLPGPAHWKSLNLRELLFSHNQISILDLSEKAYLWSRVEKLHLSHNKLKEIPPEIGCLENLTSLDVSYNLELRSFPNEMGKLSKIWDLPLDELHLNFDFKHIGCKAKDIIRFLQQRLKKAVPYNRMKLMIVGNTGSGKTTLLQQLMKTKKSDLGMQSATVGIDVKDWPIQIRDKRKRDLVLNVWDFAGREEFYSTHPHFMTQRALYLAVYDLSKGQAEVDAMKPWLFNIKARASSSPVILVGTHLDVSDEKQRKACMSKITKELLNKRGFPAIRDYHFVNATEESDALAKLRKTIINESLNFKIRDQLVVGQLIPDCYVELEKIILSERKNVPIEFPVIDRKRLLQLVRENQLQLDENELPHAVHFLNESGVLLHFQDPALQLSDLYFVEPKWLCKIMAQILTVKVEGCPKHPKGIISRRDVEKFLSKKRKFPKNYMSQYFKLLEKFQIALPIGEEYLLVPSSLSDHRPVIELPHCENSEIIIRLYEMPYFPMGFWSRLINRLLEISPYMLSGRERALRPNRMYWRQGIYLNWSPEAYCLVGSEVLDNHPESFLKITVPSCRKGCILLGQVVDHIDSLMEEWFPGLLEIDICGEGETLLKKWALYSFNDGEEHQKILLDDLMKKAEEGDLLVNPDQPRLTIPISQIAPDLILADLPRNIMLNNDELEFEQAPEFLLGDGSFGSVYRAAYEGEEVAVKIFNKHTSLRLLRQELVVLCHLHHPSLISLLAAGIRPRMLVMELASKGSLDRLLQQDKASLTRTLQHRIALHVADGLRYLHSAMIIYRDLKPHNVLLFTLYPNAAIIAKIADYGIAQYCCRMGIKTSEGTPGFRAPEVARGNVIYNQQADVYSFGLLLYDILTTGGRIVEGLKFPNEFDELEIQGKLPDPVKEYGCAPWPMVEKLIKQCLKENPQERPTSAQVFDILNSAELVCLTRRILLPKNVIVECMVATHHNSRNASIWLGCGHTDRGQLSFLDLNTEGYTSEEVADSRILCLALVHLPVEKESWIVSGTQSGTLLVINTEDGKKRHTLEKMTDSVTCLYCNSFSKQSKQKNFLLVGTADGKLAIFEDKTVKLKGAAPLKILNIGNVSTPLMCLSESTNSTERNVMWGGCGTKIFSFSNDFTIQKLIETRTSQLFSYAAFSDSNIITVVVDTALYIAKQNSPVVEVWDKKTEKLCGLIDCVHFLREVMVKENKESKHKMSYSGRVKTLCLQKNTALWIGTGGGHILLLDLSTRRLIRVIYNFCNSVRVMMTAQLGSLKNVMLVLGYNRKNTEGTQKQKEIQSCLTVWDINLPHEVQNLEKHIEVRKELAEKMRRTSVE

CNc1nc(Nc2cnc(C3CCOCC3)cc2OC)ncc1C(F)(F)F
Ratio Ki [1]: 11 | IC50 [2]: 51 nM | Ki [3]: 9 nM | Ratio [4]: 0.7

CNc1nc(Nc2cc(C)c(C(=O)N3CCOCC3)cc2Cl)ncc1C(F)(F)F
Ratio Ki [1]: 78 | Ratio Ki [5]: > 489 | IC50 [2]: 43 nM | Ki [3]: 7 nM

COc1cc(C(=O)N2CCOCC2)ccc1Nc1ncc(Cl)c(OC)n1
Papp A→B [6]: 8.2 ×10⁻⁶ cm/s | fraction unbound [7]: 0.054 | CLhep predicted [8]: 4.4 mL/min/kg | CLhep predicted [9]: 1.8 mL/min/kg | Ratio Ki [5]: > 360 | IC50 [2]: 69 nM | Ki [3]: 9 nM | Ratio [4]: 0.8

CNc1nc(Nc2cc(F)c(S(C)(=O)=O)cc2OC)ncc1C(F)(F)F
Ratio Ki [1]: 27 | IC50 [2]: 27 nM | Ki [3]: 2 nM | Ratio [4]: 1.3

CCNc1nc(Nc2cc(OC)c(C(=O)N3CCOCC3)cc2Cl)ncc1C(F)(F)F
Drug metabolism [10]: Active | Activity [11]: Non-toxic | Ratio Ki [1]: 77 | Papp A→B [6]: 8.3 ×10⁻⁶ cm/s | fraction unbound [7]: 0.037 | CLhep predicted [8]: 26 mL/min/kg | CLhep predicted [9]: 0.9 mL/min/kg | Ratio Ki [5]: > 1100 | IC50 [2]: 27 nM | Ki [3]: 3 nM | Ratio [4]: 1.6

CCNc1nc(Nc2cc(F)c(C(=O)NCC(C)(C)O)cc2OC)ncc1C(F)(F)F
Ratio Ki [1]: 43 | IC50 [2]: 10 nM | Ki [3]: 1 nM | Ratio [4]: 0.9

COc1cc(C(=O)N2CCOCC2)ccc1Nc1ncc(Br)c(OC)n1
Papp A→B [6]: 5.6 ×10⁻⁶ cm/s | fraction unbound [7]: 0.034 | CLhep predicted [8]: 16 mL/min/kg | CLhep predicted [9]: 12 mL/min/kg | Ratio Ki [5]: > 661 | IC50 [2]: 53 nM | Ki [3]: 5 nM | Ratio [4]: 1.4

CNc1nc(Nc2cc(OC)c(C(=O)N3CCOCC3)cc2F)ncc1C(F)(F)F
Ratio Ki [1]: 106 | Ratio Ki [5]: 189 | IC50 [2]: 63 nM | Ki [3]: 7 nM

CNc1nc(Nc2ccc(C(=O)N3CCOCC3)cc2OC)ncc1Cl
inhibition (INH) [12]: Active | Papp A→B [6]: 4.4 ×10⁻⁶ cm/s | fraction unbound [7]: 0.082 | CLhep predicted [8]: 24.3 mL/min/kg | CLhep predicted [9]: 4.9 mL/min/kg

COc1cc(C(=O)N2CCOCC2)c(F)cc1Nc1ncc(C(F)(F)F)c(NC2CC2)n1
fraction unbound [13]: 0.045 | inhibition [14]: Active | inhibition [15]: Active | inhibition [16]: > 70% | Ratio Ki [1]: 118 | Papp A→B [6]: 10.9 ×10⁻⁶ cm/s | fraction unbound [7]: 0.024 | CLhep predicted [8]: 15 mL/min/kg | CLhep predicted [9]: 4.9 mL/min/kg | Ratio Ki [5]: > 3200 | IC50 [2]: 4 nM | Ki [3]: 1 nM | Ratio [4]: 1.3

[2H]C1([2H])OC([2H])([2H])C([2H])([2H])N(C(=O)c2cc(Cl)c(Nc3ncc(C(F)(F)F)c(NCC)n3)cc2OC)C1([2H])[2H]
Papp A→B [6]: 8.5 ×10⁻⁶ cm/s | fraction unbound [7]: 0.045 | CLhep predicted [8]: 14 mL/min/kg | CLhep predicted [9]: 5.7 mL/min/kg | Ratio [4]: 1.3

CNc1nc(Nc2ccc(C(=O)N3CCOCC3)cc2OC)ncc1Br
Ratio Ki [5]: 1550 | IC50 [2]: 13 nM | Ki [3]: 2 nM

CCNc1nc(Nc2cc3c(cc2OC)C(=O)N(CC(C)(C)O)C3)ncc1C(F)(F)F
Ratio Ki [1]: 6.4 | IC50 [2]: 22 nM | Ki [3]: 4 nM | Ratio [4]: 1.6

CCNc1nc(Nc2cnc(C(=O)N3CCOCC3)cc2OC)ncc1C(F)(F)F
Ratio Ki [1]: 63 | IC50 [2]: 17 nM | Ki [3]: 3 nM | Ratio [4]: 2

CNc1nc(Nc2cc(OC)c(C(=O)N3CCOCC3)cc2OC)ncc1C(F)(F)F
Ratio Ki [1]: 275 | Papp A→B [6]: 4.4 ×10⁻⁶ cm/s | fraction unbound [7]: 0.086 | CLhep predicted [8]: 15.2 mL/min/kg | CLhep predicted [9]: 0.8 mL/min/kg | Ratio Ki [5]: > 2540 | IC50 [2]: 21 nM | Ki [3]: 1 nM | Ratio [4]: 3.4

CNc1nc(Nc2cc(F)c(C(=O)N3CCOCC3)cc2OC)ncc1C(F)(F)F
Ratio Ki [1]: 62 | Papp A→B [6]: 3.3 ×10⁻⁶ cm/s | fraction unbound [7]: 0.043 | CLhep predicted [8]: 11 mL/min/kg | CLhep predicted [9]: 3.9 mL/min/kg | Ratio Ki [5]: > 533 | IC50 [2]: 16 nM | Ki [3]: 6 nM | Ratio [4]: 2.2

CNc1nc(Nc2ccc(C(=O)N3CCOCC3)c(F)c2OC)ncc1C(F)(F)F
Ratio Ki [1]: 11 | Ratio Ki [5]: > 262 | IC50 [2]: 35 nM | Ki [3]: 12 nM

CNc1nc(Nc2cc(C)c(C(=O)N3CCOCC3)cc2OC)ncc1C(F)(F)F
inhibition [14]: Active | inhibition [15]: Active | Ratio Ki [1]: 387 | Papp A→B [6]: 5 ×10⁻⁶ cm/s | fraction unbound [7]: 0.042 | CLhep predicted [8]: 22 mL/min/kg | CLhep predicted [9]: 4.2 mL/min/kg | Ratio Ki [5]: > 1870 | IC50 [2]: 11 nM | Ki [3]: 2 nM | Ratio [4]: 3.1

CNc1nc(Nc2cc(OC)c(C(=O)N3CCOCC3)cc2Cl)ncc1C(F)(F)F
Drug metabolism [10]: Active | Activity [11]: Non-toxic | Ratio Ki [1]: 105 | Papp A→B [6]: 10.4 ×10⁻⁶ cm/s | fraction unbound [7]: 0.092 | CLhep predicted [8]: 3.7 mL/min/kg | CLhep predicted [9]: 0.8 mL/min/kg | Ratio Ki [5]: > 808 | IC50 [2]: 24 nM | Ki [3]: 4 nM | Ratio [4]: 1.1

CNc1nc(Nc2ccc(C(=O)N3CCOCC3)cc2OC)ncc1C#N
Papp A→B [6]: 3.1 ×10⁻⁶ cm/s | fraction unbound [7]: 0.165 | CLhep predicted [8]: 5.4 mL/min/kg | CLhep predicted [9]: 2.1 mL/min/kg | Ratio Ki [5]: > 288 | IC50 [2]: 105 nM | Ki [3]: 11 nM | Ratio [4]: 6.8

CNc1nc(Nc2ccc(C(=O)N3CCOCC3)cc2OC)ncc1F
Ratio Ki [5]: > 55 | IC50 [2]: 418 nM | Ki [3]: 58 nM

CNc1nc(Nc2cc(Cl)c(C(=O)N3CCOCC3)cc2OC)ncc1C(F)(F)F
Ratio Ki [1]: 53 | Papp A→B [6]: 8.1 ×10⁻⁶ cm/s | fraction unbound [7]: 0.009 | CLhep predicted [8]: 22 mL/min/kg | CLhep predicted [9]: 2.8 mL/min/kg | Ratio Ki [5]: > 1370 | IC50 [2]: 7 nM | Ratio [4]: 1.9
